Reference: ChEMBL document CHEMBL3769331, “Discovery of a new selective inhibitor of A Disintegrin And Metalloprotease 10 (ADAM-10) able to reduce the shedding of NKG2D ligands in Hodgkin's lymphoma cell models” (Eur J Med Chem, 2016)

What was measured:
[1] = target: Matrix metalloproteinase-14 (Homo sapiens, UniProt P50281); experiment: Inhibition of recombinant human MMP-14 using Mca-Lys-Pro-Leu-Gly-Leu-Dap(Dnp)-Ala-Arg-NH2 as substrate after 3 hrs by fluorometric assay
Procedure, shortened: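 MMP-14 catalytic domain, final 1.0 nM, preincubated with inhibitor for 3 h at 25 °C in Tris 50 mM pH 7.5, NaCl 150 mM, CaCl2 10 mM, Brij-35 0.05%, DMSO 1%. Substrate final 2 µM. Fluorescence (ex 325/em 400 nm) read every 15 s for 20 min. Duplicates; IC50 from the vi/vo equation.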

[2] = target: T1, Disintegrin and metalloproteinase domain-containing protein 10 (Homo sapiens, UniProt O14672); experiment: Inhibition of recombinant human ADAM-10 using Mca-Lys-Pro-Leu-Gly-Leu-Dap(Dnp)-Ala-Arg-NH2 as substrate after 1 hr by fluorometric assay
T1 sequence (O14672 whole entry): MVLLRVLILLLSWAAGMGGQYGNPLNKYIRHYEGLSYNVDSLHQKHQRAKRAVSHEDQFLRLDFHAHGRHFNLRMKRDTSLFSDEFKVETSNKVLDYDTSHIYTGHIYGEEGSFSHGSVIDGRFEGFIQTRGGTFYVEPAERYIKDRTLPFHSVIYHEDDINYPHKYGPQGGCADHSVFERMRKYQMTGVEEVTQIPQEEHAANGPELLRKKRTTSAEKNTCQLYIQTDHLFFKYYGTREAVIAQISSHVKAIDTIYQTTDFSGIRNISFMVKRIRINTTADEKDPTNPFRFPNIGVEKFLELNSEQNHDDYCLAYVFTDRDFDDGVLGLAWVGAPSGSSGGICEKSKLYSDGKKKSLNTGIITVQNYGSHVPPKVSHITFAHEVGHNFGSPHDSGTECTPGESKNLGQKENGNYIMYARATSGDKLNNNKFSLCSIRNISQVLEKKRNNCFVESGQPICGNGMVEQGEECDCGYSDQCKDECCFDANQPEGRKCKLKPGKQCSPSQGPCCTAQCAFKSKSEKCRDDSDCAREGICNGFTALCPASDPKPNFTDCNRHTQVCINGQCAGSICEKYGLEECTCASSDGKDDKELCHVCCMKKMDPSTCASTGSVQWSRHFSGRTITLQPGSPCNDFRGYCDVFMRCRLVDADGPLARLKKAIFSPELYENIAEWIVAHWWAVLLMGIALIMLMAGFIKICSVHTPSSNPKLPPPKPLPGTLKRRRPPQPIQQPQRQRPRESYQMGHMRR
Procedure, shortened: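 Recombinant human ADAM-10, final 20 nM, preincubated with inhibitor for 1 h at 37 °C in Tris 25 mM pH 9, ZnCl2 25 µM, Brij-35 0.005%. Substrate final 10 µM. Fluorescence (ex 325/em 400 nm) read every 15 s for 20 min. Duplicates; IC50 from vi/vo = 1/(1+[I]/IC50).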

[3] = target: T2, Disintegrin and metalloproteinase domain-containing protein 17 (Homo sapiens, UniProt P78536); experiment: Inhibition of recombinant human ADAM-17 using Mca-Lys-Pro-Leu-Gly-Leu-Dap(Dnp)-Ala-Arg-NH2 as substrate after 30 mins by fluorometric assay
T2 sequence (P78536 whole entry, the tested form may be a part): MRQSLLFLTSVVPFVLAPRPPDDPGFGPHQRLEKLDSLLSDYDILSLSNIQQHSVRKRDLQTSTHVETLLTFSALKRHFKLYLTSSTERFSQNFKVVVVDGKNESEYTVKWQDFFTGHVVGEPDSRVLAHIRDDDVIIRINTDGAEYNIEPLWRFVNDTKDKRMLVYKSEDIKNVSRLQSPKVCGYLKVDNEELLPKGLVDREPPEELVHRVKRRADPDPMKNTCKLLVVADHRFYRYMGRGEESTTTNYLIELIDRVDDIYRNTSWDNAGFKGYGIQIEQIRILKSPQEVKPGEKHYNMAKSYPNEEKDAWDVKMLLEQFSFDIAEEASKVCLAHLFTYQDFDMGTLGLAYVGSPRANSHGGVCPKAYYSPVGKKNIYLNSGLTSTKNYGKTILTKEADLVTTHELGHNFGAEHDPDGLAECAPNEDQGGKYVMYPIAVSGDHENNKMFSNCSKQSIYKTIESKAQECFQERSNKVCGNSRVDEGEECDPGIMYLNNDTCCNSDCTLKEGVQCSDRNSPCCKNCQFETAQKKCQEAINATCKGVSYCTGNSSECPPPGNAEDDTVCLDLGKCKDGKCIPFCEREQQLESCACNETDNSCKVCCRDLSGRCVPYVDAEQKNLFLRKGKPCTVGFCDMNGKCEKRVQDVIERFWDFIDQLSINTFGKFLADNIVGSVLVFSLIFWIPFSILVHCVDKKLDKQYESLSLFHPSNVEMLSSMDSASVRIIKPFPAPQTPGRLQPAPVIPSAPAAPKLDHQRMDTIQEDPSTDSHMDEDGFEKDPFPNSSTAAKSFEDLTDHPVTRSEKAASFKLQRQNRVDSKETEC
Procedure, shortened: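 Recombinant human ADAM-17, final 5 nM, preincubated with inhibitor for 30 min at 37 °C in Tris 25 mM pH 9, ZnCl2 25 µM, Brij-35 0.005%. Substrate final 2 µM. Fluorescence (ex 325/em 400 nm) read every 15 s for 20 min. Duplicates; IC50 from vi/vo = 1/(1+[I]/IC50).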

[4] = target: Matrix metalloproteinase-9 (Homo sapiens, UniProt P14780); experiment: Inhibition of recombinant human MMP-9 using Mca-Lys-Pro-Leu-Gly-Leu-Dap(Dnp)-Ala-Arg-NH2 as substrate after 3 hrs by fluorometric assay
Matrix metalloproteinase-9, sequence (P14780 whole entry): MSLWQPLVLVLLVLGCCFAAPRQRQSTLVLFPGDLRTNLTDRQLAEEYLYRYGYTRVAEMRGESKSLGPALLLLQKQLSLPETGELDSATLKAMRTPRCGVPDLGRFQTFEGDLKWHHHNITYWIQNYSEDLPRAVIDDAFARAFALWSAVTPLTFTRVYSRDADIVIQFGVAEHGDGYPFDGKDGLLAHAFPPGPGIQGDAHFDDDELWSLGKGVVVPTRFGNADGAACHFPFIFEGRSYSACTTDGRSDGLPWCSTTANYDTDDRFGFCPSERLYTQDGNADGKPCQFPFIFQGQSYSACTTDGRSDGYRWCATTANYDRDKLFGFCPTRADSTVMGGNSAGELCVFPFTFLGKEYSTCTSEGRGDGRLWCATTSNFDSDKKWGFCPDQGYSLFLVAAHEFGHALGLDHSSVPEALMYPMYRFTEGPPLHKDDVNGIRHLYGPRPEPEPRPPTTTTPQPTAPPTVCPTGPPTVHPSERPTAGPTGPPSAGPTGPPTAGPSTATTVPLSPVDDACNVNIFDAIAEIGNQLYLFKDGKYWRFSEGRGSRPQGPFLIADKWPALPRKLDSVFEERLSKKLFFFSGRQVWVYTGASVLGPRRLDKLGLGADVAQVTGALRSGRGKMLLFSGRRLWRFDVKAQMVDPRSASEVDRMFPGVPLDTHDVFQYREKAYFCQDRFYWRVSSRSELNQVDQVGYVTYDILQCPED
Procedure, shortened: (§1)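 Pro-MMPs were activated with APMA: MMP-1 2 mM for 2 h, MMP-2 2 mM for 1 h, MMP-9 1 mM for 1 h, all at 37 °C. Final enzyme: MMP-1 2.0 nM, MMP-2 0.56 nM, MMP-9 1.3 nM. Enzyme was preincubated with inhibitor for 3 h at 25 °C in Tris 50 mM pH 7.5, NaCl 150 mM, CaCl2 10 mM, Brij-35 0.05%, DMSO 1%. Substrate final 2 µM. Fluorescence (ex 325/em 400 nm) read every 15 s for 20 min. Duplicates; IC50 from vi/vo = 1/(1+[I]/IC50).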

[5] = target: 72 kDa type IV collagenase (Homo sapiens, UniProt P08253); experiment: Inhibition of recombinant human MMP-2 using Mca-Lys-Pro-Leu-Gly-Leu-Dap(Dnp)-Ala-Arg-NH2 as substrate after 3 hrs by fluorometric assay; procedure, shortened: as §1
72 kDa type IV collagenase, sequence (P08253 whole entry): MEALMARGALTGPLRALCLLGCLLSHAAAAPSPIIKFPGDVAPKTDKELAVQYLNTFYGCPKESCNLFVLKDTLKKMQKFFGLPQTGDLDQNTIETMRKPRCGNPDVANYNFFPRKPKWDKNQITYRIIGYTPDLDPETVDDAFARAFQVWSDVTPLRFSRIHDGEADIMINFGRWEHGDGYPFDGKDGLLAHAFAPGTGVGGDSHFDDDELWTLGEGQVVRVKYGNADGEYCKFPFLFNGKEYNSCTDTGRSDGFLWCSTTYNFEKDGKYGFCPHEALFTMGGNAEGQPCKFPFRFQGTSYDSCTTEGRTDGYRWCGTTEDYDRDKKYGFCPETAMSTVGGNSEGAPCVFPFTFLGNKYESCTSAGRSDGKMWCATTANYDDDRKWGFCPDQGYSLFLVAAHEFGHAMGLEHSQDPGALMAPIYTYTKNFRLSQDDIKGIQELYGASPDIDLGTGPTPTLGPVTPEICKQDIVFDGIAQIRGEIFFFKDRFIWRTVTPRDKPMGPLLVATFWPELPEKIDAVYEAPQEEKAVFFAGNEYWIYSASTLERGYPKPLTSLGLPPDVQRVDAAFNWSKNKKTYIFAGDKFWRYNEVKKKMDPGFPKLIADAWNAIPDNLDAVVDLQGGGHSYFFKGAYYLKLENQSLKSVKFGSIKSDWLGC

Interstitial collagenase = target: T3, Interstitial collagenase (Homo sapiens, UniProt P03956); experiment: Inhibition of human MMP-1 using Mca-Lys-Pro-Leu-Gly-Leu-Dap(Dnp)-Ala-Arg-NH2 as substrate after 3 hrs by fluorometric assay; procedure, shortened: as §1
T3 sequence (P03956 whole entry): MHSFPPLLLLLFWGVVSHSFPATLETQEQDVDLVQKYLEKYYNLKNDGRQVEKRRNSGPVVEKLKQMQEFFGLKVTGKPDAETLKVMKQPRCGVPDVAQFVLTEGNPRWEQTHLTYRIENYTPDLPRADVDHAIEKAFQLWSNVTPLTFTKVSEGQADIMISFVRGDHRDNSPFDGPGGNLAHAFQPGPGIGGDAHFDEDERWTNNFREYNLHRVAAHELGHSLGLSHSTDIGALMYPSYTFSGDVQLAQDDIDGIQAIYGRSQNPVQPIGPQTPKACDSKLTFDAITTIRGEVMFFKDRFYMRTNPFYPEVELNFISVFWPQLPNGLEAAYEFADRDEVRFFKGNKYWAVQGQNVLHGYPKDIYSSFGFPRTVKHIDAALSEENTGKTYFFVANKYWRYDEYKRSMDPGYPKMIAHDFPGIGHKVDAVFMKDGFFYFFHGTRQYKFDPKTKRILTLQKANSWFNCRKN

[6] = target: T1, Disintegrin and metalloproteinase domain-containing protein 10; experiment: Inhibition of ADAM-10 in human KM-H2 cells assessed as reduction in pervanadate-induced soluble ULBP3 shedding after 24 hrs by ELISA; assay type: cell-based
Procedure, shortened: (§2)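 Supernatants collected before and after 24 h inhibitor exposure, 10 to 0.1 µM. 100 µM sodium orthovanadate was activated to pervanadate with 100 µM H2O2 and added for 40 min before harvest. Soluble ULBP3 or ALCAM measured by ELISA.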

[7] = target: T1, Disintegrin and metalloproteinase domain-containing protein 10; experiment: Inhibition of ADAM-10 in human KM-H2 cells assessed as reduction in pervanadate-induced soluble MICB shedding after 24 hrs by ELISA; assay type: cell-based
Procedure, shortened: (§3)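 Supernatants taken from HL cultures before and after 24 h inhibitor exposure, 10 to 0.1 µM. 100 µM sodium orthovanadate was activated to pervanadate with 100 µM H2O2 and added for 40 min before harvest. Soluble MIC-B measured by ELISA against a MIC-B/Fc chimera standard curve. The DMSO+pervanadate supernatant was set as 100% shedding. Triplicate wells, 3 independent experiments.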

[8] = target: T2, Disintegrin and metalloproteinase domain-containing protein 17; experiment: Inhibition of ADAM-17 in human KM-H2 cells assessed as reduction in pervanadate-induced soluble ALCAM shedding after 24 hrs by ELISA; assay type: cell-based; procedure, shortened: as §2
[9] = target: T1, Disintegrin and metalloproteinase domain-containing protein 10; experiment: Inhibition of ADAM-10 in human L428 cells assessed as reduction in pervanadate-induced soluble ULBP3 shedding after 24 hrs by ELISA; assay type: cell-based, L-428; procedure, shortened: as §2
[10] = target: T1, Disintegrin and metalloproteinase domain-containing protein 10; experiment: Inhibition of ADAM-10 in human L428 cells assessed as reduction in pervanadate-induced soluble MICB shedding after 24 hrs by ELISA; assay type: cell-based, L-428; procedure, shortened: as §3
[11] = target: T2, Disintegrin and metalloproteinase domain-containing protein 17; experiment: Inhibition of ADAM-17 in human L428 cells assessed as reduction in pervanadate-induced soluble ALCAM shedding after 24 hrs by ELISA; assay type: cell-based, L-428; procedure, shortened: as §2
[12] = target: T1, Disintegrin and metalloproteinase domain-containing protein 10; experiment: Inhibition of ADAM-10 in human L540 cells assessed as reduction in pervanadate-induced soluble ULBP3 shedding after 24 hrs by ELISA; assay type: cell-based, L-540; procedure, shortened: as §2
[13] = target: T1, Disintegrin and metalloproteinase domain-containing protein 10; experiment: Inhibition of ADAM-10 in human L540 cells assessed as reduction in pervanadate-induced soluble MICB shedding after 24 hrs by ELISA; assay type: cell-based, L-540; procedure, shortened: as §3
[14] = Cytotoxicity against human KM-H2 cells assessed as cell viability at 10 uM after 72 to 96 hrs by JC-1 staining-based fluorescence assay; conditions: read-out: Activity
Procedure, shortened: (§4)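 HL cell lines from DSMZ exposed to inhibitor at 10 µM for 72 and 96 h. Viability read as mitochondrial potential by staining with the dual-emission fluorescent probe JC-1.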

[15] = Cytotoxicity against human L428 cells assessed as cell viability at 10 uM after 72 to 96 hrs by JC-1 staining-based fluorescence assay; parameters: species or system L-428; conditions: read-out: Activity; procedure, shortened: as §4
[16] = Cytotoxicity against human L540 cells assessed as cell viability at 10 uM after 72 to 96 hrs by JC-1 staining-based fluorescence assay; parameters: species or system L-540; conditions: read-out: Activity; procedure, shortened: as §4

Compound | IC50 [1] [µM] | IC50 [2] [µM] | IC50 [3] [µM] | IC50 [4] [µM] | IC50 [5] [µM] | IC50 (Interstitial collagenase) [µM] | IC50 [6] [µM] | IC50 [7] [µM] | IC50 [8] [µM] | IC50 [9] [µM] | IC50 [10] [µM] | IC50 [11] [µM] | IC50 [12] [µM] | IC50 [13] [µM] | viability at 10 µM [14] [%] | viability at 10 µM [15] [%] | viability at 10 µM [16] [%]
CNC(=O)[C@@H](NC(=O)[C@H](CCCc1ccccc1)[C@H](C)N(O)C=O)C(C)(C)C | 0.088 | 0.027 | 0.86 | 0.0051 | 0.0021 | 0.125 | 10 | 12 | 10 | 15 | 12 | 10 | 10 | 12 |  |  | 
O=C(NCCC[C@@H](NS(=O)(=O)c1ccc(OCc2cc(Br)cc(Br)c2)cc1)C(=O)NO)OCc1ccccc1 |  |  |  |  |  |  | 15 | 15 | 0.5 | 10 | 15 | 0.1 | 12 | 15 | > 96 | > 96 | > 96
Cc1cc(C#N)ccc1N1CCN(S(=O)(=O)N[C@H](CCCNC(=O)OCc2ccccc2)C(=O)NO)CC1 | 50 | 0.0092 | 0.09 | 4.5 | 0.37 | > 200 | 10 | 7 | 1 | 10 | 7 | 1 | 10 | 12 | > 96 | > 96 | > 96
Cc1cc(C#N)ccc1N1CCN(S(=O)(=O)N2CSC[C@@H]2C(=O)NO)CC1 | 100 | 0.04 | 1.5 | 24 | 5.4 | 346 | 7 | 5 | 10 | 5 | 5 | 12 | 7 | 7 | > 96 | > 96 | > 96
